Consider 4 compounds from ChEMBL document CHEMBL3108749, “Discovery of a non-estrogenic irreversible inhibitor of 17β-hydroxysteroid dehydrogenase type 1 from 3-substituted-16β-(m-carbamoylbenzyl)-estradiol derivatives” (J Med Chem, 2014).

One may read the inhibition as the percentage by which the read-out fell short of the control. A word on the IC50: it is the concentration that inhibits the measured activity by half.

The source made the active and inactive calls. No cut-off for these calls is given here.

Assay [1] has as its system T47D. As to the kind of experiment: Cytotoxicity against human estrogen-starved estrogen-sensitive T47D cells assessed as cell growth at 0.1 uM after 7 days by MTS assay relative to control. The settings on record: 168 h, read-out: Activity. The class given is functional. In outline:
(§1)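 MCF-7 (DMEM-F12) or T-47D (RPMI) cells are kept in medium with insulin (50 ng/mL) and 5% dextran-coated charcoal-treated FBS, seeded at 3000 cells/well. After 48 h, medium is replaced with medium containing compound, renewed every two days, and cells grow seven days. Growth is read by CellTiter 96 aqueous (MTS) assay as % proliferation vs basal control (0%). Scored −/+/++/+++ bands.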
On the technique in general: Formazan colour is commonly taken as a measure of viable cells.

The subject of assay [2] is T47D. The assay can be described thus: Cytotoxicity against human estrogen-starved estrogen-sensitive T47D cells assessed as cell growth at 1 uM after 7 days by MTS assay relative to control. The settings on record: 168 h, read-out: Activity. The assay is classed as functional. In a few lines:
as §1

Assay [3] has as its target T1, 17-beta-hydroxysteroid dehydrogenase type 1 (Homo sapiens) (UniProt P14061).
T1 sequence (whole entry): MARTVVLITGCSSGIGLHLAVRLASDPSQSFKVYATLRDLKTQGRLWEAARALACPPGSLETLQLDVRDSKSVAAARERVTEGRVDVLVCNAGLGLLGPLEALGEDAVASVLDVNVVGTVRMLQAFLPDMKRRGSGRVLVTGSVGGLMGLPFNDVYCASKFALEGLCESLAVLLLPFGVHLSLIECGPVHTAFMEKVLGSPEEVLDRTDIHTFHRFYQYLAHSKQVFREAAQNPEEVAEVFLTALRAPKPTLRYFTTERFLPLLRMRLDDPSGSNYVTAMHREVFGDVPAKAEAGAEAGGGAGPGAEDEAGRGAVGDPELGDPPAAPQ
As to the kind of experiment: Inhibition of 17-beta HSD1 in human T47D cells assessed as transformation of [14C]E1 to [14C]E2 at 0.1 uM after 24 hrs by thin layer chromatography. The class given is cell-based. In outline: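 T-47D cells (endogenous 17β-HSD1) are seeded at 3000 cells/well in RPMI with insulin (50 ng/mL) and 5% charcoal-stripped FBS. After 24 h, compound (from EtOH stock, 0.1 μM final) is added with [14C]-E1 (60 nM) for 24 h. Steroids are extracted into diethyl ether, separated by silica TLC (toluene/acetone 4:1) and quantified. Mean ± SD of ≥2 independent experiments in triplicate.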

Assay [4] has as its target T2, 17-beta-hydroxysteroid dehydrogenase type 1 (Homo sapiens, UniProt P14061).
T2 sequence (P14061 whole entry): T1 sequence (whole entry)
As to the kind of experiment: Inhibition of 17-beta HSD1 in human T47D cells assessed as transformation of [14C]E1 to [14C]E2 after 24 hrs by thin layer chromatography. The assay is classed as cell-based. In a few lines: (§2)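 Intact T-47D cells in RPMI with insulin (50 ng/mL) and 5% dextran-charcoal-treated FBS. After 24 h, inhibitor (from EtOH stock) added at 0.1 or 1 μM for screening or 1 nM–10 μM for IC50, with [14C]-E1 (60 nM), for 24 h. Ether extraction, TLC (toluene/acetone 4:1). IC50 = concentration halving E1→E2 conversion; triplicates, at least two experiments.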

In assay [5] the test system is MCF7. As to the kind of experiment: Cytotoxicity against human estrogen-starved estrogen-sensitive MCF7 cells assessed as cell growth at 1 uM after 7 days by MTS assay relative to control. The settings on record: MCF7, 168 h, read-out: Activity. The assay is classed as functional. In outline: as §1
In assay [6] the target is Cytochrome P450 3A4 (Homo sapiens, UniProt P08684). The assay can be described thus: Inhibition of CYP3A4 (unknown origin) by fluorescence assay. The assay is classed as ADME. In outline:
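Commercial CYP3A4 kit with dibenzylfluorescein as substrate, read by fluorescence of its enzymatic product. Compound dissolved in DMSO/acetonitrile (5:95). IC50 from means of at least two experiments in triplicate.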

The target in assay [7] is T3, 3-keto-steroid reductase/17-beta-hydroxysteroid dehydrogenase 7 (Homo sapiens) (UniProt P56937).
T3 sequence (whole entry): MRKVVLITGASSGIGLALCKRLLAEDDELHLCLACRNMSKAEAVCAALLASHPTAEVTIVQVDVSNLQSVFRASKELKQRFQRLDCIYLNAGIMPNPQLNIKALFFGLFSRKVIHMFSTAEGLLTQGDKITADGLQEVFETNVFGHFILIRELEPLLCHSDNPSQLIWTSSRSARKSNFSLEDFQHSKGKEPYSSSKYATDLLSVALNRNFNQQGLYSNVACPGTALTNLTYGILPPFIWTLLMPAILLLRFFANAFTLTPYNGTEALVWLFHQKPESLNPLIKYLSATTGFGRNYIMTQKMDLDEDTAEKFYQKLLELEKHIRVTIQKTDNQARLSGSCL
The assay can be described thus: Inhibition of 17-beta HSD7 (unknown origin) transfected in HEK293 cells using [14C]E1 as substrate at 10 uM. The assay is classed as cell-based. In outline: (§3)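 Stably transfected HEK-293 cells in stripped-serum MEM with G418 and insulin, seeded 48 h. Then treated with compound in DMSO (<0.5% final) plus 60 nM substrate: [14C]-E2 for 17β-HSD2, [14C]-E1 for 17β-HSD7 and 17β-HSD12. Stopped at 12–25% substrate conversion; ether extraction, TLC, radiolabel quantification; triplicates, at least two experiments.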

The target of assay [8] is T4, Very-long-chain 3-oxoacyl-CoA reductase (Homo sapiens) (UniProt Q53GQ0).
T4 sequence (whole entry): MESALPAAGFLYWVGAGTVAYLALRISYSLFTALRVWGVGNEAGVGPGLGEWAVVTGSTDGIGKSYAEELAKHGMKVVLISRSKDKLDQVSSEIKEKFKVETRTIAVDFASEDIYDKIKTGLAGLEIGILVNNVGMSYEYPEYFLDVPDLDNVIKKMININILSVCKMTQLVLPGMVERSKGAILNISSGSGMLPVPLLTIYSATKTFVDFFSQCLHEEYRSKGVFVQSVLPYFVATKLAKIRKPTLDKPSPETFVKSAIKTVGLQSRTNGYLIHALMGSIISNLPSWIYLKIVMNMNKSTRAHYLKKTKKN
As to the kind of experiment: Inhibition of 17-beta HSD12 (unknown origin) transfected in HEK293 cells using [14C]E1 as substrate at 10 uM. The class given is cell-based. In a few lines: as §3

The target of assay [9] is T5, 17-beta-hydroxysteroid dehydrogenase type 2 (Homo sapiens) (UniProt P37059).
T5 sequence (whole entry): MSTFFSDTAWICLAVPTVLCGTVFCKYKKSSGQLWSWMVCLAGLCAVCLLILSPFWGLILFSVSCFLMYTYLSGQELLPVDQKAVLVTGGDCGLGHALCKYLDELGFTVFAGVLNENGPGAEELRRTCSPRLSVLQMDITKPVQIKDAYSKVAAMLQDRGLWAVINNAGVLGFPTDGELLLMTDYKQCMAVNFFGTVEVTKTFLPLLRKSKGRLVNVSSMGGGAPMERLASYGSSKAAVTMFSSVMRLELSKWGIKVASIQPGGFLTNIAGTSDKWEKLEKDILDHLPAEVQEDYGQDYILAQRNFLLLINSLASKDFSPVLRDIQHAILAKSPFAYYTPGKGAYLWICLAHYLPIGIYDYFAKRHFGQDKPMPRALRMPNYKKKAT
As to the kind of experiment: Inhibition of 17-beta HSD2 (unknown origin) transfected in HEK293 cells using [14C]E2 as substrate at 10 uM. The class given is cell-based. In outline:
as §3

Assay [10] has as its system MCF7. As to the kind of experiment: Cytotoxicity against human estrogen-starved estrogen-sensitive MCF7 cells assessed as cell growth at 0.1 uM after 7 days by MTS assay relative to control. The class given is functional. The settings on record: MCF7, 168 h, read-out: Activity. In outline:
as §1

In assay [11] the target is T1, 17-beta-hydroxysteroid dehydrogenase type 1 (Homo sapiens). The assay can be described thus: Irreversible inhibition of 17-beta HSD1 (unknown origin) using [14C]E1 as substrate at 0.1 to 0.5 uM after 45 mins by thin layer chromatography. In outline: (§4)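 Purified 17β-HSD1 in buffer (100 mM Tris, 20% glycerol, 0.2 mg/mL BSA, 2 mM EDTA) with 1 mM NADPH, preincubated at 37 °C with inhibitor (0, 100 or 500 nM), with or without unlabeled E1 (500 nM), over varying times. Then diluted 1:20 with [14C]-E1 (60 nM final), 45 min at 37 °C. Ether extraction, TLC, radiolabel quantification; activity as % of initial; triplicate.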

For assay [12] the target is unchanged. The assay can be described thus: Competitive inhibition of 17-beta HSD1 (unknown origin) using [14C]E1/E1 as substrate assessed as transformation of [14C]E1 to [14C]E2 at 0.1 to 0.5 uM after 45 mins by thin layer chromatography. In outline:
as §4

Assay [13] shares this target. The assay can be described thus: Inhibition of 17-beta HSD1 (unknown origin) using [14C]E1 as substrate at 0.1 to 0.5 uM by thin layer chromatography. The settings on record: TDE = time-dependent effect. In a few lines:
as §4

The target in assay [14] is T2, 17-beta-hydroxysteroid dehydrogenase type 1. The assay can be described thus: Inhibition of 17-beta HSD1 in human T47D cells. The class given is cell-based. In a few lines: as §2

Sequence of Cytochrome P450 3A4 (P08684 whole entry): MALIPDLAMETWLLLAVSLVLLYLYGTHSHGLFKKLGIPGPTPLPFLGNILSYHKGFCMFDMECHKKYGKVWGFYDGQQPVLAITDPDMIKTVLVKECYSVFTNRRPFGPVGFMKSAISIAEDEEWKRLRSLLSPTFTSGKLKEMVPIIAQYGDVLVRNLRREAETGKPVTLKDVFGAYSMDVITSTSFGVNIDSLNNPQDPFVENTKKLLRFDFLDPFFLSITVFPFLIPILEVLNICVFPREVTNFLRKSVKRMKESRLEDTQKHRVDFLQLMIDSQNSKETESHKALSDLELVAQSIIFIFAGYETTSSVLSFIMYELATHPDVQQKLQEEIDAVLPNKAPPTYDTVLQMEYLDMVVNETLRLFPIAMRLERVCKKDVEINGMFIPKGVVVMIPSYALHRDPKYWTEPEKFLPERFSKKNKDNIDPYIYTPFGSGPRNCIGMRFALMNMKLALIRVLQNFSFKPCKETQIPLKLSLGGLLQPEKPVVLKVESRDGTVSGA

On to `C[C@]12CC[C@@H]3c4ccc(OCCBr)cc4CC[C@H]3[C@@H]1C[C@H](Cc1cccc(C(N)=O)c1)[C@@H]2O`, for which, in assay [1], the percent proliferation above basal control at 0.1 µM worked out at 0%. Further, the % proliferation above basal control (0% = control) at 1 µM in assay [2] is 0%. The inhibition in [3] was 37%. Further, the IC50 in [4] is 0.172 µM.

For the compound `C[C@]12CC[C@@H]3c4ccc(CCCBr)cc4CC[C@H]3[C@@H]1C[C@H](Cc1cccc(C(N)=O)c1)[C@@H]2O`, the percent proliferation above basal control at 0.1 µM in assay [1] worked out at 0%. For the same compound, the % proliferation above basal control (0% = control) at 1 µM in assay [2] stood at 0%. Further, the inhibition in assay [3] worked out at 41%. Also, in assay [4], the IC50 came out at 0.153 µM.

As to `C[C@]12CC[C@@H]3c4ccc(O)cc4CC[C@H]3[C@@H]1C[C@H](Cc1cccc(C(N)=O)c1)[C@@H]2O`, in assay [5], the percent proliferation above basal control at 1 µM is > 30%. In addition, 1.5 µM corresponded to half-maximal inhibition in [6] (IC50). In addition, the inhibition in [7] was found to be 0%; in assay [8], 6%; in assay [3], 72%; in assay [9], 0%. Also, the percent proliferation above basal control at 0.1 µM in assay [10] was > 30%.

On to `C[C@]12CC[C@@H]3c4ccc(CCBr)cc4CC[C@H]3[C@@H]1C[C@H](Cc1cccc(C(N)=O)c1)[C@@H]2O`, for which the inhibition result in assay [11] and in assay [12] was “Active” in each case. Besides, the percent proliferation above basal control at 1 µM in assay [5] came to 0%. For the same compound, the IC50 in assay [6] was 3.9 µM; in [14], 0.097 µM. Besides, the inhibition result was “tde” in [13], 9% in assay [7], 34% in [8] and 7% in assay [9]. Besides, in assay [10], the percent proliferation above basal control at 0.1 µM was determined as 0%.
